In ChEMBL document CHEMBL2157924, “Cyclobutane derivatives as novel nonpeptidic small molecule agonists of glucagon-like peptide-1 receptor” (J Med Chem, 2012):
Activity calls are given as the source filed them. The rule behind the calls is not given here.

Legend:
[1] = molecular target: T1, Glucagon-like peptide 2 receptor (Homo sapiens) (UniProt O95838); assay: Agonist activity at human GLP2R expressed in HEK293 cells assessed as stimulation of cAMP levels incubated for 6 hrs by multiple response element/cAMP response element (MRE/CRE)-driven reporter gene assay; type: functional, cell-based
T1 sequence (whole entry): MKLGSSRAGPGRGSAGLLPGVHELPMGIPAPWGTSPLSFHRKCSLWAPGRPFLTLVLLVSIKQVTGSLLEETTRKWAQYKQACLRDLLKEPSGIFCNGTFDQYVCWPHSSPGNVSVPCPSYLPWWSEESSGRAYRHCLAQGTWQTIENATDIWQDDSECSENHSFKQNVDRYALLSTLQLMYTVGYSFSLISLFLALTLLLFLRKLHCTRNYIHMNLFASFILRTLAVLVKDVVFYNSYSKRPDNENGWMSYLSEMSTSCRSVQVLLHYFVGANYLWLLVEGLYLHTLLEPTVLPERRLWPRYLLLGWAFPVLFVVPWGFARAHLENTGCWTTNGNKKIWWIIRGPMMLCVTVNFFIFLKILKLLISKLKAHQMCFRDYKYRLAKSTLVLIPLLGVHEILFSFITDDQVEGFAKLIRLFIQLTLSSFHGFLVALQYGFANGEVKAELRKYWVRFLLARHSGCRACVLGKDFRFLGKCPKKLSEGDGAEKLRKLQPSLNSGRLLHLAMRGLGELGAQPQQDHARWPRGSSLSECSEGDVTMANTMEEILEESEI
Method in brief: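 HEK293 cells transiently cotransfected with human GLP-2 receptor or glucagon receptor expression vector plus a luciferase reporter carrying three copies of multiple response element and one cAMP response element. Luciferase activity at different compound concentrations was expressed relative to the respective native peptide (GLP-2 or glucagon, 100%). Mean ± SEM of triplicate experiments.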

[2] = molecular target: T2, Glucagon-like peptide 1 receptor (Rattus norvegicus) (UniProt P32301); assay: Agonist activity at rat GLP1R expressed in HEK293 cells assessed as stimulation of cAMP levels incubated for 6 hrs by multiple response element/cAMP response element (MRE/CRE)-driven reporter gene assay relative to 10 nM GLP1; type: functional, cell-based
T2 sequence (whole entry): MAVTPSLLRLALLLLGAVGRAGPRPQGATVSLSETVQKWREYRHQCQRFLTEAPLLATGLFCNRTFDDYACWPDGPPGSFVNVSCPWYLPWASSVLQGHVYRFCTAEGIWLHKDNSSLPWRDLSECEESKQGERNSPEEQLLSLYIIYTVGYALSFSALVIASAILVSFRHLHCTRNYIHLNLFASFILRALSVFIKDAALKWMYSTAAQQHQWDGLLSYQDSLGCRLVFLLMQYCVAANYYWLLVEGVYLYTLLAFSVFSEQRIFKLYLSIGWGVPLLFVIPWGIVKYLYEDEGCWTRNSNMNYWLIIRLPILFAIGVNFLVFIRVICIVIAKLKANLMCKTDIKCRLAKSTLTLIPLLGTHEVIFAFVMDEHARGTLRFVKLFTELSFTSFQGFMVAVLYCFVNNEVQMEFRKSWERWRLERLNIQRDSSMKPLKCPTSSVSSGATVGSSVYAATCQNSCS
Method in brief: (§1)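 Stable HEK293 line co-expressing rat GLP-1R (pCMV-Tag2B) and a luciferase reporter with 3× MRE plus 1× CRE, seeded at 40000 cells/well and cultured overnight. Compounds in DMSO or GLP-1(7−37) were added for 6 h, then cells were lysed and luciferase read (Steady-Glo). The 10 nM GLP-1 maximum was taken as 100%. Mean ± SEM of two independent experiments; some values come from a single run.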

[3] = molecular target: T2, Glucagon-like peptide 1 receptor (Rattus norvegicus); assay: Inhibition of [125I]Exendin (9-39) binding to rat GLP1R expressed in HEK293 cells; type: cell-based; parameters: concentration or dose not given beside the values; conditions: concentration not given here
Method in brief: (§2)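 Membranes (17 μg protein) from HEK293 cells stably expressing rat GLP-1R were preincubated 5 h at 4 °C with FlashBlue beads (150 μg). Then 40 pM [125I]GLP-1(7−36) amide or [125I]Exendin(9−39) was added with aprotinin 2 μg/mL, leupeptin 100 μM and test compound at varied concentrations. Incubated overnight at 4 °C, then bound radioactivity counted. Mean ± SEM of two independent experiments.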

[4] = molecular target: T3, Glucagon-like peptide 1 receptor (Rattus norvegicus, UniProt P32301); assay: Inhibition of [125I]GLP1 (7-36) amide binding to rat GLP1R expressed in HEK293 cells; type: cell-based; method in brief: as §2
T3 sequence (P32301 whole entry): T2 sequence (whole entry)

[5] = molecular target: T2, Glucagon-like peptide 1 receptor (Rattus norvegicus); assay: Inhibition of [125I]GLP1 (7-36) amide binding to rat GLP1R expressed in HEK293 cells relative to untreated control; type: cell-based; parameters: concentration or dose not given beside the values; conditions: concentration not given here; method in brief: as §2
[6] = molecular target: T3, Glucagon-like peptide 1 receptor; assay: Agonist activity at rat GLP1R expressed in HEK293 cells assessed as stimulation of cAMP levels incubated for 6 hrs by multiple response element/cAMP response element (MRE/CRE)-driven reporter gene assay; type: functional, cell-based; method in brief: as §1

With `CC[C@H](C)[C@H](NC(=O)[C@H](Cc1ccccc1)NC(=O)[C@H](CC(=O)O)NC(=O)[C@H](CCCNC(=N)N)NC(=O)[C@H](C)NC(=O)[C@H](C)NC(=O)[C@H](CC(C)C)NC(=O)[C@H](CC(N)=O)NC(=O)[C@H](CC(=O)O)NC(=O)[C@H](CC(C)C)NC(=O)[C@@H](NC(=O)[C@@H](NC(=O)[C@H](CC(N)=O)NC(=O)[C@H](CCSC)NC(=O)[C@H](CCC(=O)O)NC(=O)[C@H](CC(=O)O)NC(=O)[C@H](CO)NC(=O)[C@H](Cc1ccccc1)NC(=O)[C@H](CO)NC(=O)CNC(=O)[C@H](CC(=O)O)NC(=O)[C@H](C)NC(=O)[C@@H](N)Cc1cnc[nH]1)[C@@H](C)O)[C@@H](C)CC)C(=O)N[C@@H](CC(N)=O)C(=O)N[C@@H](Cc1c[nH]c2ccccc12)C(=O)N[C@@H](CC(C)C)C(=O)N[C@H](C(=O)N[C@@H](CCC(N)=O)C(=O)N[C@H](C(=O)N[C@@H](CCCCN)C(=O)N[C@H](C(=O)N[C@H](C(=O)N[C@@H](CC(=O)O)C(=O)N[C@@H](CCCNC(=N)N)C(=O)O)[C@@H](C)O)[C@@H](C)CC)[C@@H](C)O)[C@@H](C)CC` the Activity [1] was “Active”.

An Efficacy [2] of 100%, an inhibition [3] of 97% and an IC50 [4] of 1 nM were found for `CC[C@H](C)[C@H](NC(=O)[C@H](Cc1ccccc1)NC(=O)[C@H](CCC(=O)O)NC(=O)[C@H](CCCCN)NC(=O)[C@H](C)NC(=O)[C@H](C)NC(=O)[C@H](CCC(N)=O)NC(=O)CNC(=O)[C@H](CCC(=O)O)NC(=O)[C@H](CC(C)C)NC(=O)[C@H](Cc1ccc(O)cc1)NC(=O)[C@H](CO)NC(=O)[C@H](CO)NC(=O)[C@@H](NC(=O)[C@H](CC(=O)O)NC(=O)[C@H](CO)NC(=O)[C@@H](NC(=O)[C@H](Cc1ccccc1)NC(=O)[C@@H](NC(=O)CNC(=O)[C@H](CCC(=O)O)NC(=O)[C@H](C)NC(=O)[C@H](Cc1cnc[nH]1)NC(=O)[C@H](CCCNC(=N)N)NC(=O)[C@H](CCC(=O)O)NC(=O)[C@H](Cc1ccccc1)NC(=O)[C@H](CCC(=O)O)NC(=O)[C@H](CC(=O)O)NC(=O)[C@@H](N)Cc1cnc[nH]1)[C@@H](C)O)[C@@H](C)O)C(C)C)C(=O)N[C@@H](C)C(=O)N[C@@H](Cc1c[nH]c2ccccc12)C(=O)N[C@@H](CC(C)C)C(=O)N[C@H](C(=O)N[C@@H](CCCCN)C(=O)NCC(=O)N[C@@H](CCCNC(=N)N)C(=O)NCC(=O)O)C(C)C` in this work. The Activity [1] was “inactive”, the inhibition [5] was 100% and the EC50 [6] was 0.09 nM.

An Efficacy [2] of 60.8%, an inhibition [3] of 33.4% and an IC50 [4] of 500 nM were found for `COc1cc([C@H]2[C@](NC(=O)c3ccc(NC(=O)C(C)(C)C)cc3)(C(=O)O)[C@@H](c3ccc(OC(=O)c4cccs4)c(OC)c3)[C@]2(NC(=O)c2ccc(NC(=O)C(C)(C)C)cc2)C(=O)O)ccc1OC(=O)c1cccs1` in this work. It also gave an inhibition [5] of 47.6% and an EC50 [6] of 1110 nM.

An Efficacy [2] of 58%, an inhibition [3] of 32.9% and an IC50 [4] of 8500 nM were found for `COc1cc([C@H]2[C@](NC(=O)c3ccc(NC(=O)CCl)cc3)(C(=O)O)[C@@H](c3ccc(OC(=O)c4cccs4)c(OC)c3)[C@]2(NC(=O)c2ccc(NC(=O)CCl)cc2)C(=O)O)ccc1OC(=O)c1cccs1` in this work. For the same molecule, the inhibition [5] was 43.8% and the EC50 [6] was 3800 nM.

An Efficacy [2] of 35.9%, an inhibition [3] of 37.9% and an IC50 [4] of 300 nM were found for `COc1cc([C@H]2[C@](NC(=O)c3ccc(NC(=O)C4CCCC4)cc3)(C(=O)O)[C@@H](c3ccc(OC(=O)c4cccs4)c(OC)c3)[C@@]2(NC(=O)c2ccc(NC(=O)C3CCCC3)cc2)C(=O)O)ccc1OC(=O)c1cccs1` in this work. The inhibition [5] was 39.3% and the EC50 [6] was 657 nM.

An Efficacy [2] of 50.7%, an inhibition [3] of 36.8% and an IC50 [4] of 9600 nM were found for `COc1cc([C@H]2[C@](NC(=O)c3ccc(NC(=O)C(C)C)cc3)(C(=O)O)[C@@H](c3ccc(OC(=O)C4CCC4)c(OC)c3)[C@]2(NC(=O)c2ccc(NC(=O)C(C)C)cc2)C(=O)O)ccc1OC(=O)C1CCC1` in this work. The inhibition [5] was 47.9% and the EC50 [6] was 15800 nM.

For `CCCOc1ccc([C@H]2[C@](NC(=O)c3ccc(NC(=O)OC(C)(C)C)cc3)(C(=O)O)[C@@H](c3ccc(OCCC)cc3)[C@]2(NC(=O)c2ccc(NC(=O)OC(C)(C)C)cc2)C(=O)O)cc1`, the Efficacy [2] was < 15%, the inhibition [3] was < 15% and the IC50 [4] was > 20000 nM. The inhibition [5] was < 15% and the EC50 [6] was > 20000 nM.
